Published values from different studies.
Protocols differ between the studies behind these lines.
CDK7: Cyclin-dependent kinase 7 (CDK7, Homo sapiens, UniProt P50613)
CDK7 with cyclin H: Cyclin-dependent kinase 7, with cyclin H (CDK7, Homo sapiens, UniProt P50613)

Structure (SMILES)	target	effect on	mode	technique	tested at	measurement	result
Cc1nn(C)cc1-c1nc2c(N3CCN(Cc4ccc(Cl)cc4)CC3)c(Cl)cnc2[nH]1	CDK7	binding		competition with immobilised ligand	1 µM	remaining binding	100%
Cn1cc(-c2cccc(N3CCc4c(sc5c4CC(C)(C)C5)C3=O)c2CO)cc(Nc2ccncn2)c1=O	CDK7 with cyclin H	enzyme activity	inhibitor		1 µM	inhibition	-11%
Nc1ncc(-c2nc(N3CCOCC3)nc(N3CCOCC3)n2)c(C(F)F)n1	CDK7	binding		competition with immobilised ligand	10 µM	remaining binding	56%
CCN1CCN(Cc2ccc(C(=O)Nc3ccc(C)c(Oc4ccc5c(c4)CC(=O)N5)c3)cc2C(F)(F)F)CC1	CDK7	binding		competition with immobilised ligand	1 µM	remaining binding	84%
CNC(=O)Oc1ccc2c(c1)[C@]1(C)CCN(C)[C@@H]1N2C	CDK7 with cyclin H	enzyme activity	inhibitor	ADP detection	10 µM	inhibition	-4.5%
Cn1cncc1[C@](O)(COc1ccc(C#N)cc1-c1ccc(OC(F)(F)F)cc1)c1ccc(C#N)cc1	CDK7	cell-free assay		competition with immobilised ligand	1 µM	remaining binding	95%
C[C@]12CC[C@H](O)CC1=CC[C@@H]1[C@@H]2CC[C@]2(C)C(=O)CC[C@@H]12	CDK7 with cyclin H	enzyme activity	inhibitor	ADP detection	10 µM	inhibition	-2%
Cn1cc(-c2cc(F)cc(N3CCn4c(cc5c4CCCC5)C3=O)c2CO)cc(Nc2ccc(N3CCN(C4COC4)CC3)cn2)c1=O	CDK7 with cyclin H	enzyme activity	inhibitor		0.1 µM	inhibition	4%
COc1cc2occc2c2oc(=O)ccc12	CDK7 with cyclin H	enzyme activity	inhibitor	ADP detection	10 µM	inhibition	-29.9%
COc1ncccc1-c1cnn2ccc(N3CCN(C(=O)OC(C)C)CC3)nc12	CDK7	binding		competition with immobilised ligand	1 µM	remaining binding	100%
